Data on one compound can be found in ChEMBL document CHEMBL2424598, “Identification and optimization of pteridinone Toll-like receptor 7 (TLR7) agonists for the oral treatment of viral hepatitis” (J Med Chem, 2013).

Active and inactive are the calls of the source.

The test system of data set [1] is Cynomolgus monkey. Description: Agonist activity at […] in po dosed cynomolgus monkey assessed as increase of serum IFNalpha level after 1 to 24 hrs by ELISA. Type of data set: functional, organism-based. Particulars: Macaca fascicularis. The essentials:
(§1)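 Healthy male cynomolgus monkeys, n = 3 per group, dosed either by 30 min iv infusion or orally. Serum was sampled predose and at 1, 2, 4, 8, 12 and 24 h postdose. IFN-α was measured by species-specific ELISA (limit of detection 130 pg/mL) and reported as mean peak serum level ± SD.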
(ELISA stands for enzyme-linked immunosorbent assay.)

In data set [2] the test system is Cynomolgus monkey. Description: Agonist activity at […] in cynomolgus monkey assessed as increase of serum IFNalpha level at 0.1 mg/kg, iv after 1 to 24 hrs by ELISA. The class given is functional, Macaca fascicularis. The essentials:
as §1

Data set [3] is described as follows: Cmax in cynomolgus monkey at 1 mg/kg, po. The class given is ADME, organism-based, Macaca fascicularis. Set-up: dose 1 mg/kg, route oral. The settings on record: in vivo. The essentials:
(§2)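 Male cynomolgus monkeys, n = 3 per group, received a 30 min iv infusion or an oral dose. Compound was measured in serum (limit of quantitation 0.04 ng/mL), and Cmax is reported as the group mean.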

Data set [4] is described as follows: Cmax in cynomolgus monkey at 0.1 mg/kg, po. Type of data set: ADME, organism-based, Macaca fascicularis. Also on record: dose 0.1 mg/kg, route oral. The settings on record: in vivo. In a few lines: as §2
Data set [5] in a line: Cmax in cynomolgus monkey at 0.1 mg/kg, iv. Type of data set: ADME, organism-based, Macaca fascicularis. Also on record: dose 0.1 mg/kg, route intravenous. The settings on record: in vivo. In a few lines: as §2
Data set [6] is described as follows: Oral bioavailability in cynomolgus monkey at 0.3 mg/kg. The class given is ADME, organism-based, Macaca fascicularis. Particulars: in vivo. The essentials: (§3)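 Healthy male cynomolgus monkeys, n = 3, received a 30 min iv infusion at 0.1 mg/kg or an oral dose at 0.3 mg/kg. The oral formulation was water at pH 3.1 (HCl). Plasma PK parameters (CL, Vss, F) are reported as mean ± SD.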

The nature of data set [7]: Volume of distribution at steady state in cynomolgus monkey at 0.1 mg/kg, iv and 0.3 mg/kg, po. The settings on record: in vivo, read-out: Vdss. Type of data set: ADME, organism-based, Macaca fascicularis. In a few lines:
as §3

The nature of data set [8]: Half life in monkey liver microsomes. The class given is ADME, Macaca mulatta, Microsome. Particulars: rhesus monkey. On the technique in general: Microsomes from liver hold many membrane-bound enzymes, among them those of drug oxidation.
In data set [9] the target is T1, Toll-like receptor 8 (Homo sapiens) (UniProt Q9NR97).
T1 sequence (whole entry): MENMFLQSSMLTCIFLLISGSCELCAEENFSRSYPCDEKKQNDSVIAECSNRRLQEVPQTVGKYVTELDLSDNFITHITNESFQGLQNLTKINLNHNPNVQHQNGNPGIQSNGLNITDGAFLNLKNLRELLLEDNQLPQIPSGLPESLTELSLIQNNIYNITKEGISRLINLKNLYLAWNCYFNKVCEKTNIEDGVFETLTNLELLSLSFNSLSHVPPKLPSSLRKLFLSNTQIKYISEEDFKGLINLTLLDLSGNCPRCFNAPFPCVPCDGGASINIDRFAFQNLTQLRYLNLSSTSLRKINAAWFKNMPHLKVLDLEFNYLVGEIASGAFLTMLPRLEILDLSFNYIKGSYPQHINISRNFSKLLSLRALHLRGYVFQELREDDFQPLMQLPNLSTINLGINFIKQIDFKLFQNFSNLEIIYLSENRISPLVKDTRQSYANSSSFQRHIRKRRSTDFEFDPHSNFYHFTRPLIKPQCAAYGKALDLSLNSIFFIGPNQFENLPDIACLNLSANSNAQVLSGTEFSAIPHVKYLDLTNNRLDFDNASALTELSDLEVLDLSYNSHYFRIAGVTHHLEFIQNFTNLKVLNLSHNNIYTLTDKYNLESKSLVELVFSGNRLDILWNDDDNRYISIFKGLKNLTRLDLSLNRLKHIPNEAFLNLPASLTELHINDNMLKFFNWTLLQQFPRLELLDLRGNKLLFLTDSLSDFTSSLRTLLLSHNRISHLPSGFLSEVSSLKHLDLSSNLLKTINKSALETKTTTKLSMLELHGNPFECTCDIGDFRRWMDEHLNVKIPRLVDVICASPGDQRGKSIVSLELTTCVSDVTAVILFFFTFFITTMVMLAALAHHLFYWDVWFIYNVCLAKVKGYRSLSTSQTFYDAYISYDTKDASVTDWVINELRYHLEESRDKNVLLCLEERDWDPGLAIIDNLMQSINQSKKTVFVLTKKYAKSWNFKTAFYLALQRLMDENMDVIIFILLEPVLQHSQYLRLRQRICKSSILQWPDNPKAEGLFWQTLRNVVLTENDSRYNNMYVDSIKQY
Description: Agonist activity at TLR8-mediated TNFalpha production in human PBMC assessed as minimum concentration of compound necessary to generate >3 fold of cytokine levels relative to control. The essentials:
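Cryopreserved human PBMCs from leukapheresis of one healthy donor, chosen as a consistent responder to TLR7 stimulation; 24 h incubation with compound over an eight-point concentration range. TNF-α read from dose-response curves. MEC is the lowest concentration giving cytokine levels at least 3-fold above untreated control cultures.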

Data set [10] has as its system Cynomolgus monkey. The data set can be described thus: Agonist activity at […] in cynomolgus monkey assessed as increase of serum TNFalpha level at 0.3 to 1 mg/kg after 1 to 24 hrs by ELISA. The settings on record: Macaca fascicularis.

A word on the Cmax: it is the peak of the concentration-time curve. The term bioavailability denotes dose-corrected exposure relative to a reference, in per cent. In general, half-life refers to the time needed for the level to fall by half in the phase considered. As for `CCCCOc1nc(N)c2c(n1)N(Cc1cccc(CN3CCCC3)c1)CC(=O)N2` [VESATOLIMOD], the values for the Activity result in the data set with Cynomolgus monkey [1] and in the data set with Cynomolgus monkey [2] were “Dose-dependent effect” and 1840 pg/mL, respectively. In addition, the Cmax amounted to 20.7 ng/mL in data set [3], 1.6 ng/mL in [4] and 128 ng/mL in data set [5]. In data set [6], this compound showed a bioavailability of 1.1%. Also, the Vd in data set [7] was found to be 4.1 L/kg. The compound further came in with a half-life in data set [8] of 5.9 min. For the same compound, the MEC in [9] stood at 3.65 µM. Besides, the outcome in the data set with Cynomolgus monkey [10] was inactive.
